Bioassay records from PubChem.
KCNK9 block: blocks the human KCNK9 two-pore domain potassium channel; 310,000 compounds, 1.2% hits; B-score at 10 µM; HEK293 KCNK9, FluxOR thallium flux fluorescence; active compounds read low; Q9NPC2; AID 488922;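 active = ratio B-score over 3 SD below the library mean, with starting fluorescence within 5 SD of its mean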;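 note: negative B-score means less thallium flux so channel inhibition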
KCNQ1 act: potentiates or activates the human KCNQ1 potassium channel; P51787; CHO-K1 KCNQ1, thallium flux FluxOR fluorescence; active compounds read high; B-score at 10 µM; 310,000 compounds, 0.35% hits; AID 2648;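 active = fluorescence ratio B-score, a plate-corrected score, at least three library SD, with initial intensity B-score within 5 SD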
Target sequence (P51787 whole entry, looked up): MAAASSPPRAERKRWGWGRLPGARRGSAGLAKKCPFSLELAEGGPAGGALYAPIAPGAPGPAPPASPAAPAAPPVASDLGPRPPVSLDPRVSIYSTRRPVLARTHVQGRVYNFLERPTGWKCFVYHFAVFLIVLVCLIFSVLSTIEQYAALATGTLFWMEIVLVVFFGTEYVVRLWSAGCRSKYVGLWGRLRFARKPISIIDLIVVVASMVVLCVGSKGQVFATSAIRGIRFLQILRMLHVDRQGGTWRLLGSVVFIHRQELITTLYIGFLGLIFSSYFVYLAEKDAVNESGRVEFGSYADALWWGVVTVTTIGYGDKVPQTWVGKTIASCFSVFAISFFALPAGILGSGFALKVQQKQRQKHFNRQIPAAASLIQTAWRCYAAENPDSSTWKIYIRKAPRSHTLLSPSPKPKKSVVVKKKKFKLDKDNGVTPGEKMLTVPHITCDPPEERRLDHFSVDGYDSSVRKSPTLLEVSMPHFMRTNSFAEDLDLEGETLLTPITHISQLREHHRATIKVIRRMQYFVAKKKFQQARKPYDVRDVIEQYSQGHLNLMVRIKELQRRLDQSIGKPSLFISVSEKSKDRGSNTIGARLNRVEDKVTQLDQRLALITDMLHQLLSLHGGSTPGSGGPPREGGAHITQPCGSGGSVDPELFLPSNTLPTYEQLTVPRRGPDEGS
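Test system: CHO-K1 cells stably expressing KCNQ1 / Medium: assay buffer / Also added: depolarizing K+/Tl+ stimulus, K2SO4 and Tl2SO4 each 12.5 mM in 5x stock / Incubation: 90 min dye loading and 20 min compound exposure, both at room temperature / Signal: thallium influx via FluxOR fluorescence, kinetic imaging / Evaluation: B score of baseline-normalized fluorescence ratio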
hERG rescue: hERG (human) protection from proarrhythmic block; Q12809; CHO-hERG, FluxOR thallium flux, dofetilide IC70 present; activation (rescue from dofetilide block), less the hit threshold, % at 10 µM; 310,000 compounds, 0.51% hits;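 active = activation above the mean of controls blocked by dofetilide plus 5 SD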;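 note: thallium influx through hERG after potassium depolarization seen as dye fluorescence rise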
KCNQ1 block: inhibitors of human KCNQ1 potassium channel; CHO-K1 KCNQ1, FluxOR thallium flux fluorescence; active compounds read high; B-score at 10 µM; 310,000 compounds, 1.3% hits; AID 2642;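 active = compounds whose thallium flux B-score, printed positive for inhibition, exceeds three library SD while starting fluorescence stays within three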;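 note: channel opened by potassium depolarization with thallium stimulus after 20 min compound exposure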
KCNK3 inh: human KCNK3 channel inhibition, primary screen | O14649 | CHO-KCNK3 thallium flux, FluxOR fluorescence; active compounds read low | B-score at 10 µM | 340,000 compounds, 0.84% hits;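 active = B-score under library mean minus 4 SD, starting fluorescence ratio at most library mean plus 5 SD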;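 note: more negative B-score means stronger inhibition of thallium flux through KCNK3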
Large screens that a line does not name were inactive. An excerpt weighted towards active compounds, which were near 3.1% of everything screened.

S=c1[nH]nc(COc2ccccc2)n1/N=C/c1ccc(Cl)cc1	none
CCOC(=O)c1cccc(NC(=O)c2ccc(N(C)C)cc2)c1	none
CCN1CCN(CC(=O)N2CCCC(C(=O)c3ccc(Oc4ccccc4)cc3)C2)CC1 (stereo unspecified)	hERG rescue 5.5
Cc1ccc(S(=O)(=O)NC(=NCc2ccccc2)c2ccc(F)cc2)cc1	none
COc1ccc(C(=O)NCC2COc3ccccc3O2)cc1S(=O)(=O)N1CCOCC1 (stereo unspecified)	none (no result: KCNK9 block, KCNQ1 act, hERG rescue, KCNQ1 block)
Cc1ccc(OCc2cc(C(=O)N3CCCC3)no2)cn1	none
Cc1ccc(OCC(=O)Nc2ccc(N3CCN(S(C)(=O)=O)CC3)cc2)cc1C	none
N#Cc1ccccc1OCC(=O)Nc1nnc(C2CC2)s1	none (no result: KCNK9 block, KCNQ1 act, hERG rescue, KCNQ1 block)
O=Nc1onc(-c2ccc([N+](=O)[O-])cc2)c1NO	none
CN1CCCC1CCNc1ccc2sc3ccccc3c(=O)c2c1 (stereo unspecified)	KCNK9 block -7.5
O=C(NCc1ccccc1C(F)(F)F)C1CC(O)CN1C(=O)Nc1ccccc1 (stereo unspecified)	none
Cn1c(SCc2c(Cl)cccc2Cl)nc(C(F)(F)F)cc1=O	KCNK9 block -6.67
COC(=O)c1ccccc1N(C)S(=O)(=O)c1cc2c3c(c1)CCC(=O)N3CCC2	none
CC(/C=N/NC(=O)c1ccc(Cn2cc([N+](=O)[O-])cn2)o1)=C\c1ccccc1	none
O=C(O)CN1C(=O)c2cccc(Oc3ccc(Cl)cc3)c2C1=O	KCNK9 block -6.8
Cn1cc(/C=C2\SC(=S)N(NC(=O)c3ccccc3)C2=O)c2ccccc21	hERG rescue 9.5
CCOC(=O)c1[nH]c(=O)[nH]c1COC(=O)c1cc2ccccc2o1	hERG rescue 6.2
Cc1cc(Cl)n2c(nc3ccccc32)c1C#N	KCNQ1 block 6
Cc1ccc(OCc2nc(C#N)c(N3CCCCC3)o2)cc1	none
Cc1cc(Cl)ccc1OCCCC(=O)NNC(=O)c1ccccc1O	none
O=C(c1cc2nc(-c3cccs3)cc(C(F)(F)Cl)n2n1)N1CCCc2ccccc21	KCNK9 block -6.7
c1ccc(CNc2nc(-c3cccs3)nc3ccccc23)nc1	none
COC(=O)[C@@H](Cc1ccccc1)NC(=O)Cn1cc(C)c(=O)[nH]c1=O	none (no result: KCNK9 block, KCNQ1 act, hERG rescue, KCNQ1 block)
CCOC(=O)c1c(NC(=O)COC(=O)CCNS(=O)(=O)c2ccccc2)sc(C(=O)N(C)C)c1C	none (no result: KCNK9 block, KCNQ1 act, hERG rescue, KCNQ1 block)
Cn1nc(C(F)(F)F)c(CN2CC(C)(C)C2=O)c1N1CCOCC1	hERG rescue 5.0
COC(=O)c1cc2ccsc2n1Cc1nc(-c2cccc(Cl)c2)oc1C	KCNK9 block -7.3
Cc1ccccc1NC(=S)NCCC(c1ccccc1)c1ccccc1	KCNQ1 block 7
COc1ccc(C(=O)CCS(=O)(=O)c2ccc(F)cc2)cc1OC	KCNQ1 act 24
CCOc1ccc(C(C)=O)cc1COC(=O)c1ccccc1C(=O)N(C)Cc1ccccc1	none (no result: KCNK9 block, KCNQ1 act, hERG rescue, KCNQ1 block)
N#Cc1nc(Cc2cccc3ccccc23)oc1N1CCCCC1	KCNQ1 block 6
COc1ccc(/C=C/C(=O)NCCCc2ccccc2)cc1	none
COC(=O)c1cc(NC(=O)c2cccc(C(F)(F)F)c2)c(=O)oc1C	none
COc1ccccc1C(=O)NCCC(=O)N(Cc1ccco1)Cc1cccs1	none
CCC(C)c1ccc(N(CC(=O)NC(C)(C)C)C(=O)CNC(=O)c2cccs2)cc1 (stereo unspecified)	none
Cc1ccc(C(=O)Nc2nc(=O)n(C(=O)C3CC3)s2)cc1	hERG rescue 5.0
Cc1ccc(C(=O)NC(=S)N(C)Cc2ccccc2)cc1	none
Cc1ccccc1NC(=S)N(CCc1c(C)[nH]c2ccc(F)cc12)Cc1cccnc1	none
O=C(CSc1ccc(F)cc1)NC12CC3CC(CC(C3)C1)C2	none
N#Cc1ccc(CN2CCN(C(=O)c3cccc(S(=O)(=O)N4CCCCCC4)c3)CC2)cc1	none (no result: KCNK9 block, KCNQ1 act, hERG rescue, KCNQ1 block)
CCOC(=O)Nc1ccc2c(c1)Nc1ccccc1S2	KCNK9 block -6.6
COc1cc(/C=C2/C(=N)N3OC(C)=CC3=NC2=O)ccc1OCCOc1ccc(C)cc1	none
COc1ccc(-c2ccc(C#N)c(SCC(=O)OCc3ccccc3)n2)cc1OC	none
COc1cc(OC)c(C(=O)OCC(=O)Nc2ccc(N3CCOCC3)cc2)cc1OC	none (no result: KCNK9 block, KCNQ1 act, hERG rescue, KCNQ1 block)
Cc1ccc(S(=O)(=O)NCCNC(=O)c2ccccc2)cc1	none
CCN1C(=O)c2cccc3c(NC(=O)c4ccccc4)ccc1c23	none
O=C(C1CC1)N1CCc2cc(Br)c(S(=O)(=O)N3CCCCCC3)cc21	none (no result: KCNK9 block, KCNQ1 act, hERG rescue, KCNQ1 block)
CCOc1ccc(NC(=O)CN(c2ccc([N+](=O)[O-])cc2)S(=O)(=O)c2ccccc2)cc1	KCNQ1 block 6
Cc1ccc(Cl)cc1N1CCN(C(=O)C2(S(=O)(=O)c3ccc(Cl)cc3)CC2)CC1	KCNQ1 block 6
S=C(Nc1ccccc1)N1CCCN1c1ccccc1	none
COC(=O)c1cc(=O)n(Cc2ccc3c(c2)OCO3)c(=Nc2ccc(F)cc2)s1	KCNK9 block -8, KCNQ1 block 6
Cn1ccc(NC(=O)Nc2cccc([N+](=O)[O-])c2)n1	KCNQ1 block 6
Cc1cccc(NC(=O)C2c3ccccc3C(=O)N3CCc4ccccc4C23)n1 (stereo unspecified)	KCNK9 block -7.43
CC(C(=O)Nc1cccc(Br)c1)c1ccc([N+](=O)[O-])cc1 (stereo unspecified)	KCNQ1 block 6
O=C(CCc1ccc(O)cc1)c1c(O)cc(O)cc1O	none
Cc1cc(Cl)ccc1OCC(=O)OCC(=O)NC1CCS(=O)(=O)C1 (stereo unspecified)	none (no result: KCNK9 block, KCNQ1 act, hERG rescue, KCNQ1 block)
Cc1ccc(C)c2sc(NC(=O)c3ccc(N4CCCCC4)c([N+](=O)[O-])c3)nc12	KCNK9 block -7.82
Cn1c(-c2ccc3c(c2)OCO3)cnc1NCc1ccc(Cl)cc1	KCNQ1 block 11
CCOc1ccc(-c2cc(C(=O)N3CCN(c4ccccn4)CC3)c3ccccc3n2)cc1	none
O=c1cc(O)c2ccccc2n1Cc1ccccc1Cl	hERG rescue 5.3
CCCCn1c(N)c(N(CCOC)C(=O)c2cccc(N3C(=O)c4ccccc4C3=O)c2)c(=O)[nH]c1=O	none
